Assay results published in ChEMBL document CHEMBL1275301, “Antihypertensive activity of newer 1,4-dihydro-5-pyrimidine carboxamides: synthesis and pharmacological evaluation” (2010).
Activity calls are given as the source filed them. The calls are words filed in the database; no cut-off is given here.

What was measured:
[1] = tested on: Rattus norvegicus; assay: Antihypertensive activity against DOCA-salt induced hypertension in albino rat assessed as reduction in systolic blood pressure at 10 mg/kg, po after 240 mins by tail-cuff method; assay type: functional; details: Artery, 4 h
In short: (§1)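 Rats given DOCA 20 mg/kg s.c. twice weekly in olive oil for 4 weeks, with 1% w/v NaCl as drinking water, reaching systolic 160–180 mm Hg. Rats were trained in restrainer and tail-cuff sessions. Compounds in 0.5% CMC were dosed at 10 mg/kg by oral feeding needle, with vehicle and nifedipine groups. BP was read before dosing and after, with the tail warmed at 37 °C for 2–5 min. Each compound was run three times in one week and readings averaged.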

[2] = tested on: Rattus norvegicus; assay: Antihypertensive activity against DOCA-salt induced hypertension in albino rat assessed as reduction in systolic blood pressure at 10 mg/kg, po after 60 mins by tail-cuff method; assay type: functional; details: Artery, 1 h; in short: as §1
[3] = tested on: Rattus norvegicus; assay: Antihypertensive activity against DOCA-salt induced hypertension in albino rat assessed as reduction in systolic blood pressure at 10 mg/kg, po after 180 mins by tail-cuff method; assay type: functional; details: Artery, 3 h; in short: as §1
[4] = tested on: Rattus norvegicus; assay: Antihypertensive activity against DOCA-salt induced hypertension in albino rat assessed as reduction in systolic blood pressure at 10 mg/kg, po after 120 mins by tail-cuff method; assay type: functional; details: Artery, 2 h; in short: as §1
[5] = tested on: Rattus norvegicus; assay: Antihypertensive activity against DOCA-salt induced hypertension in albino rat assessed as reduction in systolic blood pressure at 10 mg/kg, po after 900 mins by tail-cuff method; assay type: functional; details: Artery, 15 h; in short: as §1
[6] = tested on: Rattus norvegicus; assay: Antihypertensive activity against DOCA-salt induced hypertension in albino rat assessed as reduction in systolic blood pressure at 10 mg/kg, po after 600 mins by tail-cuff method; assay type: functional; details: Artery, 10 h; in short: as §1
[7] = tested on: Rattus norvegicus; assay: Antihypertensive activity against DOCA-salt induced hypertension in albino rat assessed as reduction in systolic blood pressure at 10 mg/kg, po after 300 mins by tail-cuff method; assay type: functional; details: Artery, 5 h; in short: as §1
[8] = tested on: Rattus norvegicus; assay: Antihypertensive activity against DOCA-salt induced hypertension in albino rat assessed as reduction in systolic blood pressure at 10 mg/kg, po after 720 mins by tail-cuff method; assay type: functional; details: Artery, 12 h; in short: as §1
[9] = tested on: Rattus norvegicus; assay: Antihypertensive activity against DOCA-salt induced hypertension in albino rat assessed as reduction in systolic blood pressure at 10 mg/kg, po up to 360 mins by tail-cuff method; assay type: functional, organism-based; set-up: dose 10 mg/kg; details: Artery; in short: as §1
[10] = tested on: Rattus norvegicus; assay: Antihypertensive activity against DOCA-salt induced hypertension in albino rat assessed as reduction in systolic blood pressure at 10 mg/kg, po after 360 mins by tail-cuff method; assay type: functional; details: Artery, 6 h; in short: as §1
[11] = tested on: Rattus norvegicus; assay: Antihypertensive activity against DOCA-salt induced hypertension in albino rat assessed as reduction in systolic blood pressure at 10 mg/kg, po after 30 mins by tail-cuff method; assay type: functional; details: Artery, 0.5 h; in short: as §1
[12] = tested on: Rattus norvegicus; assay: Antihypertensive activity against DOCA-salt induced hypertension in albino rat assessed as reduction in systolic blood pressure at 10 mg/kg, po after 15 mins by tail-cuff method; assay type: functional; details: Artery, 0.25 h; in short: as §1

COc1ccc(C2N=C(SCc3ccc(Cl)cc3)NC(C)=C2C(=O)Nc2ccc(Br)cc2)cc1 (configuration not stated) was tested, and the inhibition in vivo at 10 mg/kg [1] was 29.2%, the inhibition in vivo at 10 mg/kg [2] was 12.3% and the inhibition in vivo at 10 mg/kg [3] was 22.7%. It also gave an inhibition in vivo at 10 mg/kg [4] of 16.5%, an inhibition in vivo at 10 mg/kg [5] of 20% and an inhibition in vivo at 10 mg/kg [6] of 30.3%. For the same compound, the inhibition in vivo at 10 mg/kg [7] was 37.9%, the inhibition in vivo at 10 mg/kg [8] was 23.7% and the Activity [9] was “Active”. The inhibition in vivo at 10 mg/kg [10] was 39.2%, the inhibition in vivo at 10 mg/kg [11] was 7.2% and the inhibition in vivo at 10 mg/kg [12] was 3.1%.
